By Kd is commonly meant the free concentration of one partner at which half of the binding sites on the other are occupied at equilibrium, for simple one-to-one binding. Low values mean a tighter complex, high ones a looser complex. As usually defined, the IC50 is the point on the concentration scale where inhibition reaches its midpoint.

The values that follow come from ChEMBL document CHEMBL4033789, “Discovery of a New Four-Leaf Clover-Like Ligand as a Potent c-MYC Transcription Inhibitor Specifically Targeting the Promoter G-Quadruplex” (J Med Chem, 2018).

Data set [1] can be described thus: Binding affinity to 1 uM KRAS promoter G-quadruplex DNA (unknown origin) at 1 uM after 1 min by fluorescence spectroscopic analysis. Type of data set: ADME. The method, boiled down: (§1)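 Fluorescence emission spectra of 1 µM compound mixed with 1 µM pre-annealed oligonucleotide (G-quadruplexes folded in 100 mM KCl by heating to 95 °C for 5 min, slow cooling), in Tris-HCl buffer.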

Data set [2] is filed under the species Homo sapiens. The experiment in a line: Stabilization of c-Myc G-quadruplex DNA in human SiHa cells assessed as decrease in c-Myc protein expression at 1.25 to 5 uM after 24 hrs by Western blot method. The class given is cell-based. The essentials:
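SiHa cells (2.0×10^5) exposed 24 h, lysed at 4 °C; 30 µg protein per lane on 10% SDS-PAGE, transferred to nitrocellulose, milk-blocked, primary antibody overnight at 4 °C, HRP secondary 2 h at room temperature.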
(A western blot detects proteins with antibodies after separation by electrophoresis.)

Data set [3] is filed under the species Homo sapiens. The experiment in a line: Stabilization of c-Myc promoter G-quadruplex DNA in human CA46 cells assessed as downregulation of exon 1 transcriptional level at 1.25 to 5 uM after 6 hrs by RT-PCR analysis. Type of data set: cell-based. The method, boiled down:
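RAJI and CA46 cells treated 6 h over a concentration range; total RNA reverse-transcribed (oligo dT18, M-MLV, 42 °C 1 h then 85 °C 5 min); exon 1 and exon 2 amplified by real-time PCR with exon-specific primers, products run on 1% agarose gel; three repeats.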

The nature of data set [4]: Stabilization of c-Myc mutant promoter DNA (unknown origin) transfected in human SiHa cells assessed as reduction in gene transcription at 1.25 to 2.5 uM after 24 hrs by dual-luciferase reporter gene assay. Type of data set: cell-based. The method, boiled down: (§2)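 SiHa cells transfected with psiCHECK2 carrying wild-type or mutant c-MYC promoter driving Renilla luciferase, firefly luciferase on same plasmid; compound added 4 h post-transfection, incubated further at 37 °C; Renilla signal normalized to firefly; three repeats, mean ± SEM.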
A general note: Reporter assays use an easily measured gene product as a stand-in for the process of interest.

For data set [5], the system named is SiHa. The experiment in a line: Antitumor activity against human SiHa cells xenografted in nude BALB/c mouse assessed as tumor growth inhibition at 5 to 20 mg,kg, ip administered every other day for 24 days. The note with it: TDE = time-dependent effect. The class given is functional, organism-based. The method, boiled down: (§3)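 BALB/c nude mice (5 weeks old) given 1×10^7 SiHa cells subcutaneously in right flank; at ~50 mm3 tumor volume, randomized (10 per group) and dosed intraperitoneally every other day for 24 days; controls got equal-volume saline. Caliper volume as 1/2 × length × width2; tumors weighed at end; inhibition rate = (1 − mean treated tumor weight/mean control tumor weight) × 100%.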
A general note: In xenograft studies the graft and the host belong to different species.

A short description of data set [6]: Binding affinity to up to 1 uM c-MYC promoter G-quadruplex pu22 DNA (unknown origin) after 1 min by fluorescence titration method. The method, boiled down:
(§4)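 Oligonucleotide stock added stepwise to fixed-concentration compound in 10 mM Tris-HCl pH 7.2, 100 mM KCl; equilibrated ≥1 min after each addition, emission read with excitation at 350 nm. KD from fitting titration data to the Benesi–Hildebrand equation; 1:1 stoichiometry checked by Job plot.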

In data set [7] the test system is SiHa. The experiment in a line: Induction of cell cycle arrest in human SiHa cells assessed as downregulation of CDK6 protein levels after 24 hrs by Western blot analysis. The class given is functional, cell-based. The method, boiled down: (§5)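 SiHa cells (2.0×10^5 per well) treated 24 h, lysed at 4 °C for 30 min, supernatant cleared at 15,000 rpm; protein measured by BCA, 30 µg resolved on 10% SDS-PAGE, transferred to nitrocellulose, blocked in 5% milk/TBS-Tween 1 h, primary antibodies overnight at 4 °C, HRP secondaries 2 h at room temperature.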

A further data set concerns BJ. The experiment in a line: Antiproliferative activity against human BJ cells assessed as reduction in colony formation at 0.5 uM measured on day 8 by crystal violet-staining based assay. The class given is cell-based. The essentials: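 Cells seeded at 300 per well in six-well plates, exposed to compound at 37 °C, 5% CO2, with drug-containing medium replaced every 2 days; after 8 days of culture, colonies fixed with methanol and stained with crystal violet.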

In data set [8] the test system is SiHa. Description: Cytotoxicity against human SiHa cells assessed as reduction in cell viability after 24 hrs by MTT assay. Type of data set: functional, cell-based. The method, boiled down: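 Cells seeded at 5.0×10^3 per well, exposed to compound for 24 h; MTT (2.5 mg/mL) added for 4 h, formazan dissolved in DMSO, OD read at 570 nm. Triplicate; IC50 from curves of mean OD against concentration.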

A short description of data set [9]: Stabilization of BCL2 promoter G-quadruplex DNA (unknown origin) assessed as effect on melting temperature at 15 uM by circular dichroism spectroscopic assay. Type of data set: ADME. The essentials: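 G-quadruplex at 3 µM, with or without 15 µM compound, in 10 mM Tris-HCl pH 7.2 containing 2 mM KCl; CD recorded every 5 °C from 25 to 95 °C at a heating rate of 1 °C/min.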

Data set [10] concerns SiHa. The experiment in a line: Antitumor activity against human SiHa cells xenografted in nude BALB/c mouse assessed as tumor growth inhibition at 5 mg,kg, ip administered every other day for 24 days. The class given is functional. The method, boiled down:
as §3

The nature of data set [11]: Stabilization of c-Kit1 promoter G-quadruplex DNA (unknown origin) assessed as effect on melting temperature at 15 uM by circular dichroism spectroscopic assay. The class given is ADME. The method, boiled down:
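CD melting of 3 µM annealed G-quadruplex with or without 15 µM ligand in 10 mM Tris-HCl pH 7.2 with 2 mM KCl (50 mM KCl for htg22 and HRAS); read every 5 °C over 25–95 °C, heating 1 °C/min.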

Data set [12] in a line: Stabilization of PDGFA G-quadruplex DNA in human SiHa cells assessed as effect on PDGFA mRNA level at 1.25 to 5 uM fter 6 hrs by RT-PCR method. Type of data set: ADME, cell-based. The essentials: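 SiHa cells (2.0×10^5 per well) treated 6 h; total RNA (2 µg) reverse-transcribed with oligo dT18 and M-MLV at 42 °C for 1 h, 85 °C for 5 min; PCR: 95 °C 5 min, then 30 cycles of 95 °C 30 s, 58 °C 30 s, 72 °C 40 s; products checked on agarose gel.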

For data set [13], the system named is SiHa. Description: Induction of cell cycle arrest in human SiHa cells assessed as downregulation of Cyclin D1 protein levels after 24 hrs by Western blot analysis. Type of data set: functional, cell-based. The method, boiled down: as §5
The nature of data set [14]: Binding affinity to VEGF promoter G-quadruplex DNA (unknown origin) after 1 min by fluorescence titration method. The class given is ADME. The essentials:
as §4

The nature of data set [15]: Stabilization of VEGF G-quadruplex DNA in human SiHa cells assessed as effect on VEGF mRNA level at 1.25 to 5 uM fter 6 hrs by RT-PCR method. The class given is ADME, cell-based. The essentials:
(§6)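 SiHa cells (2.0×10^5) dosed 6 h; total RNA reverse-transcribed with oligo dT18 primer and M-MLV (42 °C 1 h, 85 °C 5 min); PCR 95 °C 5 min then 30 cycles (95 °C 30 s, 58 °C 30 s, 72 °C 40 s); products checked on agarose gel.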

The species entered for data set [16] is Homo sapiens. The experiment in a line: Stabilization of c-Myc G-quadruplex DNA in human SiHa cells assessed as inhibition of c-Myc mRNA level at 1.25 to 5 uM after 6 hrs by RT-PCR method. The class given is cell-based. The method, boiled down: as §6
Data set [17] in a line: Binding affinity to 1 uM BCL2 promoter G-quadruplex DNA (unknown origin) at 1 uM after 1 min by fluorescence spectroscopic analysis. Type of data set: ADME. The essentials: as §1
Data set [18] can be described thus: Stabilization of wild type c-Myc promoter G-quadruplex DNA (unknown origin) transfected in human SiHa cells co-expressing psiCHECK2 luciferase plasmid assessed as inhibition of gene transcription at 1.25 to 2.5 uM after 48 hrs by dual-luciferase reporter gene assay. Type of data set: cell-based. The essentials:
as §2

The source made the active and inactive calls. The calls are words filed in the database; no cut-off is given here.

As to `CCn1c2ccccc2c2cc(-c3nc(-c4ccc(N5CCN(C)CC5)cc4)c(-c4ccc(N5CCN(C)CC5)cc4)n3-c3ccc(OC)cc3)ccc21`, the Activity entry in data set [1] was “Not Active”; with SiHa [7], “Dose-dependent effect”; with BJ it was “Non-Toxic”; in data set [9] it was “Not Active”; in [11] it was “Not Active”; in [12], “Not Active”. Further, the results for the Activity result (in the data set on SiHa [13]; in data set [15]; in data set [17]) were “Dose-dependent effect”, “Not Active” and “Not Active”, respectively. Further, the outcome in the data set filed under Homo sapiens [2] and in the data set listed under Homo sapiens [3] was Active. Further, the outcome in [4] was inactive. In addition, the TGI entry was “Tde” in the data set with SiHa [5] and 57% in the data set on SiHa [10]. For the same compound, the Kd in data set [6] was 100 nM; in data set [14] it was 900 nM. Moreover, the IC50 in the data set with SiHa [8] came to 3300 nM. Besides, the inhibition entry (in the data set filed under Homo sapiens [16]; in [18]) was “Active” in each case.
